Screens as filed in PubChem.
Most compounds without a hit are left out; they make up all but 0.99% or so of the library.
GSK3beta inhib – blocks human GSK3beta kinase activity. GST-GSK3beta kinase, ADP-Glo luminescence, 60 min; stronger effect = lower value. activity score (negative = inhibition), % at 10 µM. actives 0.038% (n = 300,000);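 active = more than half of replicate wells score below -50%, meaning over 50% inhibition versus plate controls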;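 note: 0% = median DMSO wells and -100% = median GW8510 positive control wells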
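Test system – GST-tagged human GSK3beta kinase, cell-free · Incubation – 60 min enzyme reaction, room temperature · Signal – ADP-Glo luminescence · Also added – peptide substrate and ATP at 25 µM · Controls – DMSO neutral wells and GW8510 at 20 µM as positive · Buffer or medium – Tris/MgCl2 kinase buffer · Measure – Luminescence-derived activity versus plate DMSO and GW8510 wells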
Rin1-Abl PPI inh – inhibitors of human Rin1-Abl protein interaction; TR-FRET Rin1/Abl binding, biochemical; inhibition, % at 7.35 µM; actives 0.4% (n = 360,000); AID 588664; in the data active = inhibition above about 5%, passing the limit was not always enough
GSK3 alpha inh – inhibitors of human GSK-3 alpha kinase. P49840. inhibition, % at 10 µM. ADP-Glo luminescence, 60 min. actives 0.1% (n = 320,000);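 active = more than half of replicates show inhibition above 20%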;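 note: GST-tagged GSK-3 alpha with peptide substrate and 25 µM ATP; 0% = DMSO neutral wells and 100% = GW8510 positive control wells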
Dyrk1A ADPGlo – Dyrk1A (rat) kinase inhibition; actives 0.43% (n = 310,000); inhibition, % at 12.5 µM; ADP-Glo luminescence, NFATc1 peptide; Q63470; in the data active = inhibition above about 50%;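 note: plate controls were vehicle with enzyme for no effect and no enzyme for full effect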
STK33 kinase inh – inhibitors of human STK33 kinase; Q9BYT3; actives 0.073% (n = 320,000); inhibition, % at 10 µM; purified STK33, MBP phosphorylation, ADP-Glo luminescence;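 active = inhibition at or above 25%, using the most active replicate where run in duplicate; inactive = inhibition below 25%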
Target sequence (Q9BYT3 whole entry, looked up): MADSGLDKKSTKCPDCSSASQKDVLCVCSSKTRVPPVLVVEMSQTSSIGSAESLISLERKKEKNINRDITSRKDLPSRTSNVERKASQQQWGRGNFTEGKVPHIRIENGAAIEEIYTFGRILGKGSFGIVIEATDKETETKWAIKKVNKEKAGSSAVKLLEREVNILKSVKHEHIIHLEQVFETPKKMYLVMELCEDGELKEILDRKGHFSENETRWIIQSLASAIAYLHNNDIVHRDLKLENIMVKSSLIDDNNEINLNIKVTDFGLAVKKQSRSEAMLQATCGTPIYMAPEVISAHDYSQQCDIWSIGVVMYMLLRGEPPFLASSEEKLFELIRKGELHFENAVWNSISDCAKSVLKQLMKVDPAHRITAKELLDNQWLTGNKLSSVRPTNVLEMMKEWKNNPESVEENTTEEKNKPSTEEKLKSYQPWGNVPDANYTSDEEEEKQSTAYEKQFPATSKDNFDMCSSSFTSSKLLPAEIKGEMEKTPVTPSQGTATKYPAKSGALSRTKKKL
Arr AP2 block – blocks beta-arrestin peptide binding to AP2 adaptin | FITC-arrestin peptide / GST-AP2 beads, flow cytometry; AP2 beta2 appendage carries R879A mutation | inhibition, % at 10 µM | actives 0.31% (n = 340,000) | AID 504490;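 active = inhibition above a set limit, near 3 SD of compounds lacking own fluorescence, cut at about 54% in these data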;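 note: plate controls were DMSO wells for no effect and 5 µM unlabelled arrestin peptide for full effect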
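System: GST-AP2 R879A glutathione beads; medium: PBS, Tween 20 0.05%, BSA 0.1%; reagent: fluorescein-tagged arrestin peptide at 50 nM final; schedule: pre-incubation 12 min, peptide binding 1 h, room temperature; detection: flow cytometry, FL1 (488/535 nm); read-out: inhibition as reduced fluorescein signal on beads, percent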
Arr AP2 CP1 – inhibitors of human beta-arrestin and AP2 interaction. shares compounds with Arr AP2 block. GST-AP2 beads, FITC arrestin peptide binding, flow cytometry; GST-fused beta2-adaptin appendage, R879A mutant. inhibition, % at 10 µM. actives 2% (n = 1,300);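 active = inhibition above a set limit, roughly 3 SD of non-fluorescent compound noise, cut at about 38% in these data; inactive = inhibition at or below that limit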;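 note: loss of bead fluorescence from 50 nM FITC arrestin peptide bound to appendage; 0% = negative control wells and 100% = excess unlabelled arrestin peptide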
GST-FITC bead – disrupts GST binding to glutathione beads, arrestin-AP2 artifact; shares compounds with Arr AP2 block; GST-fluorescein binding to GSH beads, fluorescence, counter-screen; inhibition, % at 10 µM; actives 2% (n = 1,300); AID 588338;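 active = inhibition above 50%, about 3 SD of the inhibition seen with non-fluorescent compounds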;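 note: fluorescein maleimide labelled GST captured on 4 micron glutathione beads; higher means more loss of bead fluorescence from quenching or blocked binding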
* marks the source's active call; other numbers are inactive results; nt = no result given.

SMILES	GSK3beta inhib	Rin1-Abl PPI inh	GSK3 alpha inh	Dyrk1A ADPGlo	STK33 kinase inh	Arr AP2 block	Arr AP2 CP1	GST-FITC bead
CCOC(=O)C1=C(C)NC2=C(C(=O)CC(C)(C)C2)C1c1ccc(O)c(OCC)c1 (configuration not stated)	1.4	0.7	-2.1	-4.5	-2.7	11.5	nt	nt
CN(Cc1c(C(=O)N/N=C/c2ccccc2)nnn1-c1nonc1N)c1ccccc1	-20.0	-3.4	-6.5	0.8	-1.5	-17.3	nt	nt
CCN1/C(=C/C=C/c2sc3ccccc3[n+]2CC)Sc2ccccc21	2.7	-15.8	31.5	31.8	3.3	75.5*	32.8	31.5
COc1ccc2cc3cc(C(=O)NCCc4ccc(OC)c(OC)c4)oc3nc2c1	-0.2	-5.8	-2.8	8.8	1.1	1.6	nt	nt
COc1ccc(C(C)(O)c2nc(-c3cccc(NC(C)=O)c3)cs2)cc1 (configuration not stated)	nt	-2.7	nt	nt	nt	nt	nt	nt
Cc1cc(C=O)c(C)n1-c1cccc(C(=O)O)c1	3.5	-1.3	-1.7	-2.0	-1.3	-11.7	nt	nt
Cc1cc(C)cc(NC(=O)Nc2ccc3c(c2)N(C)C(=O)CS3)c1	4.6	-2.1	-2.5	5.5	-9.1	3.9	nt	nt
O=C(O)/C=C/C(=O)Nc1ccc(-n2nccc2C(F)(F)F)cc1	-1.3	-2.5	-0.2	11.4	-1.2	6.3	nt	nt
Cn1c(=O)[nH]c(=O)c2c1nc(N1CCCCCC1)n2Cc1cccc2ccccc12	0.8	1.1	-0.8	5.3	-0.7	99.5*	1.6	-10.0
CCN1/C(=C/C=C/C=C/C=C/c2sc3ccccc3[n+]2CC)Sc2ccccc21	-2.1	5.3	-2.2	3.1	0.5	55.0*	25.8	7.8
CN(C(=O)COC(=O)c1cc(-c2ccccc2Cl)nc2ccccc12)C1CCS(=O)(=O)C1 (configuration not stated)	2.4	-9.8	0.2	5.5	-0.1	5.2	nt	nt
CCn1c(=O)n(CC)c2cc(N3CCCC3)c(NC(=O)c3ccc(OC)c(Br)c3)cc21	-1.9	6.4	-1.4	1.9	0.0	32.8	3.0	2.6
CCOC(=O)c1ccc(S(=O)(=O)N2CCN(C(=O)c3ccccn3)CC2)cc1	nt	1.8	-0.1	-0.6	-1.0	-6.9	nt	nt
Cc1ccc(NC(=O)Nc2cnccn2)cc1	0.7	-1.3	-0.1	nt	0.0	44.5	-7.8	9.7
COC(=O)c1ccccc1NC(=O)CCC(=O)N1CC(C)Oc2ccc(C)cc21 (configuration not stated)	3.7	-2.5	-1.4	-3.6	-1.2	0.7	nt	nt
COc1ccc2nc3oc(C(=O)NC4CCN(Cc5ccccc5)CC4)cc3cc2c1	nt	-5.5	0.4	6.6	3.1	11.6	nt	nt
Cc1[nH]nc2nc(SCC(=O)NC3CCCCC3)n(-c3ccc(Br)cc3)c(=N)c12	0.6	-3.3	-1.9	nt	0.3	0.4	nt	nt
CCn1c(=O)n(CC)c2cc(N3CCCC3)c(NC(=O)c3cc(Cl)ccc3OC)cc21	1.5	-3.0	0.1	-4.3	1.2	54.3*	-0.8	3.2
COc1ccccc1NS(=O)(=O)c1cccc(NC(=O)C2CC(=O)N(Cc3ccccc3)C2)c1 (configuration not stated)	3.2	0.9	-1.9	-0.1	0.1	60.2*	-2.6	-12.0
O=C(CN1C(=O)C(=O)N(Cc2ccco2)C1=O)Nc1ccccc1	nt	0.7	-4.0	-5.6	-2.2	-1.7	nt	nt
COc1ccc(-n2nnnc2SCC(=O)Nc2ccccc2F)cc1	0.5	-0.1	1.7	nt	-0.7	1.5	nt	nt
CC1CN(c2nc3ccccc3nc2NS(=O)(=O)c2ccccc2)CC(C)O1 (configuration not stated)	nt	-1.1	-3.1	nt	0.0	-1.8	nt	nt
O=C(c1ccco1)N1CCN(S(=O)(=O)c2ccc3c(c2)OCCO3)CC1	1.6	2.7	nt	-2.0	-0.1	96.3*	1.6	2.3
CCc1ccc(OCC(=O)NNCC(=O)Nc2ccc(OC)cc2)cc1	nt	-0.5	nt	-3.9	nt	58.5*	-4.2	-8.1
COc1ccc(C(=O)Nc2ccccn2)cc1S(=O)(=O)N1CCOCC1	-6.1	0.8	0.7	3.0	-1.4	-7.3	nt	nt
SMILES	GSK3beta inhib	Rin1-Abl PPI inh	GSK3 alpha inh	Dyrk1A ADPGlo	STK33 kinase inh	Arr AP2 block	Arr AP2 CP1	GST-FITC bead
CC(C)(C)NC(=O)/C(=C/c1ccco1)c1ccccc1	0.6	2.6	-6.1	-9.2	-1.6	87.9*	8.8	-1.8
O=C(NCC(F)(F)F)N1CCOCC1	1.3	0.6	-1.3	-4.0	0.9	68.1*	4.8	-5.9
CCOC(=O)N(C)C[C@H]1OCc2cnnn2CCCC(=O)N([C@H](C)CO)C[C@H]1C	nt	-1.2	nt	nt	nt	nt	nt	nt
Oc1ccc(CN2CCCCC2)c2cccnc12	3.9	1.8	-3.6	-2.7	-1.5	9.3	nt	nt
Cn1nc(C(C)(C)C)cc1C(=O)N1CCCCC1c1cc(C(=O)Nc2ccccc2)no1 (configuration not stated)	nt	-1.7	nt	nt	nt	nt	nt	nt
O=C(Nc1ccccc1)Nc1cnccn1	2.9	1.9	1.4	9.4	0.0	40.1	-4.8	-6.9
Cc1ccc(-n2nc3c(c2NC(=O)c2cc4ccccc4o2)CS(=O)(=O)C3)cc1	-1.6	-0.8	-0.3	-3.2	2.5	57.2*	0.4	-1.9
COc1ccc(-n2c(NC(=O)c3ccc(Br)o3)c(C#N)c3nc4ccccc4nc32)cc1	1.5	nt	nt	nt	nt	nt	nt	nt
O=C(N/N=C/c1ccccc1F)NC12CC3CC(CC(C3)C1)C2	1.2	0.2	2.0	-2.9	1.5	-4.0	nt	nt
Cc1ccc(NC(=O)C(c2ccc(Cl)cc2Cl)N2CCCC2)cc1 (configuration not stated)	-2.0	-3.7	3.7	-6.3	-3.9	3.8	nt	nt
Cc1cc(C(=O)Cn2cnc3ccc(Cl)cc3c2=O)c(C)n1C1CC1	nt	2.0	nt	6.7	nt	6.7	nt	nt
CC(C)NC(=O)CN1C(=O)c2cccc3cccc1c23	1.6	-0.1	-1.2	-3.0	-1.1	5.6	nt	nt
C[C@H](CO)N1C[C@H](C)[C@@H](CN(C)S(=O)(=O)c2ccccc2)Oc2ccc(NC(=O)Nc3ccccc3)cc2C1=O	nt	2.4	-1.5	-0.9	-0.8	54.4*	10.4	-8.4
Cc1ccc(/C=N/NC(=O)c2nnn(-c3nonc3N)c2-c2cccs2)cc1	1.6	0.4	38.9	22.3	0.2	-4.5	nt	nt
CCc1ccc2[nH]c(=O)c(CN(CCN3CCCC3)C(=O)NC3CCCCC3)cc2c1	0.6	-0.2	0.3	-3.3	-0.3	-2.4	17.8	1.2
COc1ccc2nc(Cl)cc(Cl)c2c1	2.7	0.8	-2.6	-5.2	0.1	5.7	nt	nt
